Usually inhibition stands for the percentage by which the read-out fell short of the control. The IC50 is the point on the concentration scale where inhibition reaches its midpoint. For orientation: Papp means the rate of passage across a membrane or cell layer, normalised by area and donor concentration. As a reminder, the Ki is the equilibrium dissociation constant of an inhibitor or competing ligand from its target. A higher Ki goes with lower affinity.

The structures appear in SMILES notation. Active and inactive are the calls of the source. The calls are words filed in the database; no cut-off is given here.

Here are results for one molecule from ChEMBL document CHEMBL1152519, “Synthesis, structural activity-relationships, and biological evaluation of novel amide-based allosteric binding site antagonists in NR1A/NR2B N-methyl-D-aspartate receptors” (Bioorg Med Chem, 2009).

Data set [1] has as its target Glutamate receptor ionotropic, NMDA 1/NMDA 2B (Mus musculus) (UniProt P35438+Q01097). Briefly: Antagonist activity at mouse recombinant NR1/NR2B receptor expressed in Xenopus laevis oocytes assessed as inhibition of glutamate/glycine-induced current at 3 uM by two electrode voltage clamp method. The class given is functional, cell-based. Particulars: Oocyte. Background: Two-electrode voltage clamp is typically applied to oocytes expressing channels or transporters.

For data set [2], the target named is T1, Glutamate NMDA receptor; GRIN1/GRIN2B (Homo sapiens, UniProt Q05586+Q13224). Briefly: Antagonist activity at human recombinant NR1/NR2B receptor expressed in frog oocytes assessed as inhibition of glutamate/glycine-induced current at 3 uM by two electrode voltage clamp method. Type of data set: functional, cell-based. Particulars: Oocyte.
The target of data set [3] is Glutamate NMDA receptor; Grin1/Grin2a (Rattus norvegicus, UniProt P35439+Q00959). Briefly: Antagonist activity at rat recombinant NR1/NR2A receptor expressed in Xenopus laevis oocytes assessed as inhibition of glutamate/glycine-induced current by two electrode voltage clamp method. The class given is functional, cell-based, Oocyte. The procedure, abridged:
(§1)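 Xenopus oocytes expressing NR1/NR2 (wild type or amino terminal domain deletion mutant) recorded by TEVC at −40 mV, room temperature, pH 7.4–7.6, with EDTA 10 μM. Maximal glutamate/glycine applied alone, then with 5–8 successive compound concentrations. Leak-corrected; responses under 50 nA excluded. IC50 from fitted composite curve. NR1/NR2A oocytes were pre-incubated in 50 μM BAPTA-AM.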

The target in data set [4] is Glutamate NMDA receptor; Grin1/Grin2c (Rattus norvegicus, UniProt P35439+Q00961). Briefly: Antagonist activity at rat recombinant NR1/NR2C receptor expressed in Xenopus laevis oocytes assessed as inhibition of glutamate/glycine-induced current by two electrode voltage clamp method. The class given is functional, cell-based, Oocyte. The procedure, abridged:
as §1

The target in data set [5] is Ionotropic glutamate receptor NMDA 1/2D (Rattus norvegicus, UniProt P35439+Q62645). Briefly: Antagonist activity at rat recombinant NR1/NR2D receptor expressed in Xenopus laevis oocytes assessed as inhibition of glutamate/glycine-induced current by two electrode voltage clamp method. Type of data set: functional, cell-based, Oocyte. The procedure, abridged: as §1
Data set [6] has as its target Glutamate receptor ionotropic, kainate 2 (Rattus norvegicus) (UniProt P42260). Briefly: Antagonist activity at rat recombinant GluR6 expressed in Xenopus laevis oocytes assessed as inhibition of concanavalin A/glutamate-induced current at 3 uM by two electrode voltage clamp method. Particulars: Oocyte. The class given is functional, cell-based. The procedure, abridged:
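Oocytes expressing homomeric GluR6 (5–10 ng cRNA) pretreated 5 min with 10 μM concanavalin-A. Currents evoked by 100 μM glutamate at −40 mV, with or without 3 μM compound, and given as percent of control. Mean ± SEM of 4–10 oocytes; paired t-test.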

Data set [7] deals with Glutamate receptor 1 (Rattus norvegicus) (UniProt P19490). The data set is described as follows: Antagonist activity at rat recombinant GluR1 expressed in Xenopus laevis oocytes assessed as inhibition of glutamate-induced current at 3 uM by two electrode voltage clamp method. The class given is functional, cell-based. Particulars: Oocyte. The procedure, abridged:
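GluR1 homomers expressed from 5–10 ng cRNA in Xenopus oocytes. Clamped at −40 mV. Currents evoked by 100 μM glutamate with 3 μM compound, expressed as % of control without compound. Mean ± SEM, 4–10 oocytes; paired t-test.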

The species named for data set [8] is Rattus norvegicus. The data set is described as follows: Inhibition of voltage-gated sodium channel in Sprague-Dawley rat cortical neuron at 3 uM by whole cell patch clamp technique.
Data set [9] is filed under the species Rattus norvegicus. Briefly: Inhibition of voltage-gated potassium channel in Sprague-Dawley rat cortical neuron at 3 uM by whole cell patch clamp technique. (In patch-clamp work, channel activity is measured electrically.)
For data set [10], the target named is T2, Glutamate NMDA receptor; Grin1/Grin2b (Rattus norvegicus) (UniProt P35439+Q00960). Briefly: Antagonist activity at rat recombinant NR1/NR2B receptor expressed in Xenopus laevis oocytes assessed as noncompetitive inhibition of glutamate/glycine-induced current at 0.054 uM by two electrode voltage clamp method. The class given is functional, cell-based. Particulars: Oocyte. The procedure, abridged: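 TEVC on rat NR1/NR2B oocytes at −40 mV. Inhibition by 0.054 μM compound measured while glutamate or glycine was raised 10-fold above the control 50 μM glutamate/30 μM glycine. Response given as percent of control; n = 4.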

Data set [11] has as its target Glutamate receptor ionotropic, NMDA 2B (Mus musculus, UniProt P35438+Q01097, D101A). The data set is described as follows: Antagonist activity at mouse NR1/NR2B receptor D101A mutant expressed in Xenopus laevis oocytes assessed as inhibition of glutamate/glycine-induced current by two electrode voltage clamp method. Type of data set: functional, cell-based, Oocyte. The procedure, abridged:
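Oocytes express NR1/NR2B amino-terminal-domain mutants (mouse D101A point mutant; rat ATD deletion). Concentration–effect curves were recorded by two-electrode voltage clamp at −40 mV and 23 °C, with 50 μM glutamate plus 30 μM glycine. Each step is compound plus agonists, expressed relative to agonists alone.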

Data set [12] concerns MDCK. The data set is described as follows: Apparent permeability from apical to basolateral side of MDR1-expressing MDCK cells at 5 uM after 2 hrs by LC-MS/MS analysis. Type of data set: ADME, cell-based, Canis lupus familiaris. Particulars: dog. The procedure, abridged: (§2)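 MDR1-MDCK monolayers grown 7–11 days on Transwells. Compound at 5 μM in HBSS pH 7.4 (final DMSO ≤1%) added apically (A–B) or basally (B–A). Incubated 2 h at 37 °C; both compartments quantified by LC–MS/MS against a >4-point calibration. Papp given in ×10−6 cm/s; efflux ratio = B–A/A–B. Duplicates.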

In data set [13] the test system is MDCK. The data set is described as follows: Apparent permeability from basolateral to apical side of MDR1-expressing MDCK cells at 5 uM after 2 hrs by LC-MS/MS analysis. The class given is ADME, cell-based, Canis lupus familiaris. Particulars: dog. The procedure, abridged: as §2
Data set [14] concerns the target T2, Glutamate NMDA receptor; Grin1/Grin2b (Rattus norvegicus). Briefly: Antagonist activity at rat recombinant NR1/NR2B receptor expressed in Xenopus laevis oocytes assessed as inhibition of glutamate/glycine-induced current at 3 uM by two electrode voltage clamp method relative to control. Type of data set: functional, cell-based. Particulars: Oocyte. The procedure, abridged: (§3)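 Xenopus oocytes injected with NR1-1a (3–5 ng) plus NR2A, 2B, 2C or 2D cRNA (7–10 ng), kept at 15 °C. Voltage clamp at −40 mV. Responses to 50 μM glutamate + 30 μM glycine with 3 μM compound, as % of response without compound. NR2A oocytes pre-loaded with 50 μM BAPTA-AM. Mean ± SEM, 4–10 oocytes; paired t-test.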

For data set [15], the target named is Glutamate NMDA receptor; Grin1/Grin2c (Rattus norvegicus) (UniProt P35439+Q00961). Briefly: Antagonist activity at rat recombinant NR1/NR2C receptor expressed in Xenopus laevis oocytes assessed as inhibition of glutamate/glycine-induced current at 3 uM by two electrode voltage clamp method relative to control. Type of data set: functional, cell-based. Particulars: Oocyte. The procedure, abridged: as §3

In data set [16] the target is Glutamate NMDA receptor; Grin1/Grin2b (Rattus norvegicus, UniProt P35439+Q00960). Briefly: Antagonist activity at rat recombinant NR1/NR2B receptor expressed in frog oocytes assessed as inhibition of glutamate/glycine-induced current by two electrode voltage clamp method. Type of data set: functional, cell-based, Oocyte. The procedure, abridged: as §1
Data set [17] addresses Ionotropic glutamate receptor NMDA 1/2D (Rattus norvegicus) (UniProt P35439+Q62645). The data set is described as follows: Antagonist activity at rat recombinant NR1/NR2D receptor expressed in Xenopus laevis oocytes assessed as inhibition of glutamate/glycine-induced current at 3 uM by two electrode voltage clamp method relative to control. Particulars: Oocyte. Type of data set: functional, cell-based. The procedure, abridged:
as §3

Data set [18] has as its target T1, Glutamate NMDA receptor; GRIN1/GRIN2B. Briefly: Antagonist activity at human recombinant NR1/NR2B receptor expressed in frog oocytes assessed as inhibition of glutamate/glycine-induced current by two electrode voltage clamp method. Type of data set: functional, cell-based, Oocyte. The procedure, abridged:
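Human NR1/NR2B cRNA injected into Xenopus oocytes. Two-electrode voltage clamp at −40 mV, 23 °C, 2–7 d after injection. Glutamate/glycine (50–100 μM/30 μM) applied, then with 5–8 compound concentrations. Bath contains 10 μM EDTA; leak-corrected.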

The target of data set [19] is Glutamate receptor ionotropic, NMDA 2B (Rattus norvegicus, UniProt Q00960). The data set is described as follows: Displacement of [3H]ifenprodil form NR2B receptor in Wistar rat cerebral cortex membrane. Type of data set: tissue-based. For orientation: In a radioligand displacement assay an active substance lowers the binding of a labelled ligand.

Chain of Glutamate receptor ionotropic, kainate 2 (Rattus norvegicus) (P42260 whole entry): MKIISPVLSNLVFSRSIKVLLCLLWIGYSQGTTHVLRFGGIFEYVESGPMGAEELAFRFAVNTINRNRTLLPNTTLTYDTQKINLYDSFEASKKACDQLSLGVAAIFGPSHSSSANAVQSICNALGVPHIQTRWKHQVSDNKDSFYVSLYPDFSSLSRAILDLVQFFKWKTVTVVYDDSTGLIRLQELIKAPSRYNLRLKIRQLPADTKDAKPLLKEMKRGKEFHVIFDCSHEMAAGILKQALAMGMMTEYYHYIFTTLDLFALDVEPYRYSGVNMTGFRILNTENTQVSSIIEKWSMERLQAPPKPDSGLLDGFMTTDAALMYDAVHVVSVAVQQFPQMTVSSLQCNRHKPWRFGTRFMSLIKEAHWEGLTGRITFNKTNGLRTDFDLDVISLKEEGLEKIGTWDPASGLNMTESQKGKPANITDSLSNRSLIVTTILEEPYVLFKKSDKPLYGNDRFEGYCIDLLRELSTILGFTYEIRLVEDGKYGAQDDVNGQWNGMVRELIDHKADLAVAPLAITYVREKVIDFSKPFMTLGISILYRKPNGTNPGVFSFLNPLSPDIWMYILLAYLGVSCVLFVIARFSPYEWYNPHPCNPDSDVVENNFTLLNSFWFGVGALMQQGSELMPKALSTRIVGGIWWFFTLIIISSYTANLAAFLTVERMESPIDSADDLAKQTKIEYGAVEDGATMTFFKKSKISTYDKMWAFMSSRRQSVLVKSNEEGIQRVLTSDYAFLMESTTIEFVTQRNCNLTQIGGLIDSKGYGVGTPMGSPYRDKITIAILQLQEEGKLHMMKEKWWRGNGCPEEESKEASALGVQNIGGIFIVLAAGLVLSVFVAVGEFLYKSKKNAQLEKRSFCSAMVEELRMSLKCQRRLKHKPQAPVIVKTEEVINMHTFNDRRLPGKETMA
Chain of Glutamate receptor 1 (Rattus norvegicus) (P19490 whole entry): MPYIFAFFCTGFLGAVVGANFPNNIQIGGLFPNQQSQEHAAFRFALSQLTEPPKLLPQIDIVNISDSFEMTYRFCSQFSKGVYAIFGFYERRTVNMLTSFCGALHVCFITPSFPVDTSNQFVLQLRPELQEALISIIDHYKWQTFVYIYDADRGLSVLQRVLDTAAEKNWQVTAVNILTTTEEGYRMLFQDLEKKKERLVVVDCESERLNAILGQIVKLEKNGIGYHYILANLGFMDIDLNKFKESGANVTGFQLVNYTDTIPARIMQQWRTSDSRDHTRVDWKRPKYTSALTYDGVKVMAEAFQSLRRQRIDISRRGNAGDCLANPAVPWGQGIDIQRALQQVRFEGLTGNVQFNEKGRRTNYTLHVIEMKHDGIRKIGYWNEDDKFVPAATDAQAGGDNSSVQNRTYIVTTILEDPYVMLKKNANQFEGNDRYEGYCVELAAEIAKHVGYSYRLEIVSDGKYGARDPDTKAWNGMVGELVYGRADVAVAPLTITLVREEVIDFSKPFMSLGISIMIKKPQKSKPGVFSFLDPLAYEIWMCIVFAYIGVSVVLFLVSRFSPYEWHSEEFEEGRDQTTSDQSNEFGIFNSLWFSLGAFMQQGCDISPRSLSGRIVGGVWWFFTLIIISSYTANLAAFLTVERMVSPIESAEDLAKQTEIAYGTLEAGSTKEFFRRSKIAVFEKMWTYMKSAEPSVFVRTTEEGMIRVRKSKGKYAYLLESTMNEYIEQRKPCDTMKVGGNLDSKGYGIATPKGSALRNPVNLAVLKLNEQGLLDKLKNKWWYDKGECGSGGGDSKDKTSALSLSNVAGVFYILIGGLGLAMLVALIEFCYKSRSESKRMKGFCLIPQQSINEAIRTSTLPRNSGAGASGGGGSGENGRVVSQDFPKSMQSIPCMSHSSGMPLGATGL
Chain of Glutamate NMDA receptor; Grin1/Grin2a (Q00959 whole entry, other chains not shown, the tested form may be a part): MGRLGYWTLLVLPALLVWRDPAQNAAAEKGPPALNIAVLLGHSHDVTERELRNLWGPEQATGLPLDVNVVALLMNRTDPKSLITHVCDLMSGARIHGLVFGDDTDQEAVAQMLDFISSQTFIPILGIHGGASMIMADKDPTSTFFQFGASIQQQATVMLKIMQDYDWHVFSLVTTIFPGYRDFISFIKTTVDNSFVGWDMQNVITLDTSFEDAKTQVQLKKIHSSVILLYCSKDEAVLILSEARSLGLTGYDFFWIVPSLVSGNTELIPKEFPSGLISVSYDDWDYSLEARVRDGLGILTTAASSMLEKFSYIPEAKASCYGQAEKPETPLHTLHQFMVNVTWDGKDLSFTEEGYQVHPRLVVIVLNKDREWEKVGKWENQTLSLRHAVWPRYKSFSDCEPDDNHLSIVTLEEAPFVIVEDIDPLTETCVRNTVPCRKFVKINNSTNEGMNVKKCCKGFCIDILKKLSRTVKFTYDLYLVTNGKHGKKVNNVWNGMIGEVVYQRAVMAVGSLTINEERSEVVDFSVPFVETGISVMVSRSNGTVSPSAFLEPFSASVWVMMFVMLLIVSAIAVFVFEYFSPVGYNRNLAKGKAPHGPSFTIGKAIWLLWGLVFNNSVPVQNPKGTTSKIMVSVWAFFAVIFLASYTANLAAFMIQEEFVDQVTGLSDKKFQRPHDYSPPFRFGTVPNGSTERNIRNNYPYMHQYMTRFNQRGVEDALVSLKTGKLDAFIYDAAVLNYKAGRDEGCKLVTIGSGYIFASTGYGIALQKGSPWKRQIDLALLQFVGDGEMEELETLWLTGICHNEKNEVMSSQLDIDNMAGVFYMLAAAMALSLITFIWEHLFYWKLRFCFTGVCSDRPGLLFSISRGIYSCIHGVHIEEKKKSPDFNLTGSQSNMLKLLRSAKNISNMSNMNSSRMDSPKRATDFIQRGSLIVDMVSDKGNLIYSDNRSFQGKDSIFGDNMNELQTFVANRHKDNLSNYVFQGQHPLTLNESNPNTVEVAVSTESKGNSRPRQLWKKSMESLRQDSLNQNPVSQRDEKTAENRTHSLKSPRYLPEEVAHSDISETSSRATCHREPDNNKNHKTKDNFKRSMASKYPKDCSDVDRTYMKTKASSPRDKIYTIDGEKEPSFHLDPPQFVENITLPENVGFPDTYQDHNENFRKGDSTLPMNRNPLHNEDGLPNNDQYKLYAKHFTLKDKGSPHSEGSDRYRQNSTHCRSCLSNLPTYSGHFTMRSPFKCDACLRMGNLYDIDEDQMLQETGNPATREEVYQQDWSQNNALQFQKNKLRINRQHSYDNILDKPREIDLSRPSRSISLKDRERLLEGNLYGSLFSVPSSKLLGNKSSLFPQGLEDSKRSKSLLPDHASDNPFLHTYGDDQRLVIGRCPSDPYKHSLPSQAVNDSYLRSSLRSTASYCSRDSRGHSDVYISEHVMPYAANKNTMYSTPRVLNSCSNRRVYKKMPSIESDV
Chain of Glutamate receptor ionotropic, NMDA 2B (Mus musculus, UniProt P35438+Q01097, D101A) (Q01097 whole entry D101A, one chain of several): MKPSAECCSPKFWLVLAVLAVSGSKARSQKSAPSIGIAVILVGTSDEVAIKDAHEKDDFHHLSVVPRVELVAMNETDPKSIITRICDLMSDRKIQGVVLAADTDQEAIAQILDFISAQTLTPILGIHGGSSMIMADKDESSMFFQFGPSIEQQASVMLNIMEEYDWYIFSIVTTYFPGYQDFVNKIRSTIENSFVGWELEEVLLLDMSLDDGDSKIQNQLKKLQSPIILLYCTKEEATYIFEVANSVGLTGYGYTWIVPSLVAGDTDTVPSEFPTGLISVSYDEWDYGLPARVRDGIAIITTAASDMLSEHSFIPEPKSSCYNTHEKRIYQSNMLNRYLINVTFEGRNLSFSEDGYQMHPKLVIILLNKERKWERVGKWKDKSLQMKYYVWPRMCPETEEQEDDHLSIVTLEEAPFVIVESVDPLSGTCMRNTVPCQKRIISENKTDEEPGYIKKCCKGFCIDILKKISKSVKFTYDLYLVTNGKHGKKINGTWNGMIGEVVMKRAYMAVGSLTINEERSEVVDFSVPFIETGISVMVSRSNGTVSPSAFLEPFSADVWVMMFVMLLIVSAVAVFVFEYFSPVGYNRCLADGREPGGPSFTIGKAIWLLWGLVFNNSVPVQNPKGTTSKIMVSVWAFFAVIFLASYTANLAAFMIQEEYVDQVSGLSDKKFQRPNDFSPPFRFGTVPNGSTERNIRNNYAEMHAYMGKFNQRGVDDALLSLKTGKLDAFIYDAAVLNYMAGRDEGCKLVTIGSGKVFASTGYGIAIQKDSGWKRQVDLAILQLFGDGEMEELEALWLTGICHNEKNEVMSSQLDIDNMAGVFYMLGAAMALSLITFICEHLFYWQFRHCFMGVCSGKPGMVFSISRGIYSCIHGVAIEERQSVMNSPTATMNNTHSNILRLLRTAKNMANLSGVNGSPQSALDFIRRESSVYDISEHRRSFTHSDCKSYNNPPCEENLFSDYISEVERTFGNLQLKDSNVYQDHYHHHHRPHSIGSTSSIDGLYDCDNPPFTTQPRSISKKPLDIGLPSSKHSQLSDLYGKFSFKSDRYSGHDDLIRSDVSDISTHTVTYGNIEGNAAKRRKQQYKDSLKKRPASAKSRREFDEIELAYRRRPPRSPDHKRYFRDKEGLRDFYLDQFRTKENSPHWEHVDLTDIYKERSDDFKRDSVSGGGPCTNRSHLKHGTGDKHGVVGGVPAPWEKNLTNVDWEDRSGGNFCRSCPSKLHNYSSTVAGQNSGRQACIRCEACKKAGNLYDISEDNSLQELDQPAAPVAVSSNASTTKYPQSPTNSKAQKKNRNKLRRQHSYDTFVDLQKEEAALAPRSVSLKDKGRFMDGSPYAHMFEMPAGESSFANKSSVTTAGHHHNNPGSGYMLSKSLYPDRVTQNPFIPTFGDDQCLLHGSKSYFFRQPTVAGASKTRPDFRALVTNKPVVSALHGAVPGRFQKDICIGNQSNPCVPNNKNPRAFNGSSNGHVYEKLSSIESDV

For the molecule `CS(=O)(=O)Nc1ccc(OCC(=O)NCCNc2ccc(Cl)c(Cl)c2)cc1`, the values for the inhibition in data set [1] and in data set [2] were 78% and 90%, respectively. For the same molecule, the concentration for half-maximal inhibition (IC50) in [3] worked out at 82 µM; in data set [4] it was 58 µM; in [5] it was 107 µM; in data set [11], 52 µM; in [16] it was 0.057 µM; in data set [18] it was 0.054 µM. For the same molecule, the inhibition entry (in data set [6]; in data set [7]; in the data set listed under Rattus norvegicus [8]; in the data set listed under Rattus norvegicus [9]) was “inactive” in each case. In addition, the inhibition entry in data set [10] was “Active”. Also, the Papp with MDCK [12] is 1.8 ×10⁻⁶ cm/s; in the data set on MDCK [13] it was 63.2 ×10⁻⁶ cm/s. Also, the % response in data set [14] turned out to be 16%; in data set [15], 98%; in data set [17], 91%. For the same molecule, in data set [19], the affinity corresponds to a Ki of 0.119 µM.
